According to ChEMBL document CHEMBL1240363, “Pharmacokinetics of ertapenem following intravenous and subcutaneous infusions in patients” (Antimicrob Agents Chemother, 2010):

Assays:
Homo sapiens = experiment: Ratio of AUC (0 to 24 hrs) in sc dosed patient with bacterial infection to AUC (0 to 24 hrs) in iv dosed patient with bacterial infection; assay type: ADME, organism-based; settings: in vivo
Procedure, shortened: (§1)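 Six infected patients received ertapenem 1 g once daily, infused over 30 min: first i.v. via a central vein, then s.c. into the anterior thigh for one day. Arterial plasma was sampled over 24 h at steady state (i.v. on days 4–7). Plasma was stabilized 1:1 at pH 6.5 and assayed by LC-MS/MS. Total concentrations were fitted with compartmental models (1/y weighting), giving Cmax, tmax, t1/2, AUC0-24, CL and Vss as mean ± SD.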

[1] = fT>MIC methicillin-resistant Staphylococcus aureus-infected kinetic model; assay type: functional
[2] = Tmax in patient with bacterial infection at 1 gm[…], sc administered at 30 mins regimen for 24 hrs by LC/MS/MS analysis; assay type: ADME, organism-based; settings: human, in vivo; procedure, shortened: as §1
[3] = fT>MIC […]-infected kinetic model; assay type: functional
[4] = Cmax in patient with bacterial infection at 1 gm[…], sc administered at 30 mins regimen for 24 hrs by LC/MS/MS analysis; assay type: ADME, organism-based; parameters: route subcutaneous; settings: human, in vivo; procedure, shortened: as §1
[5] = fT>MIC […] Escherichia coli-infected kinetic model; assay type: functional
[6] = Half life in patient with bacterial infection at […], sc administered at 30 mins regimen for 24 hrs by LC/MS/MS analysis; assay type: ADME, organism-based; settings: human, in vivo; procedure, shortened: as §1
[7] = Clearance in patient with bacterial infection at 1 gm[…], iv administered at 30 mins regimen for 24 hrs by LC/MS/MS analysis; assay type: ADME, organism-based; settings: human, in vivo; procedure, shortened: as §1
[8] = Half life in patient with bacterial infection at […], iv administered at 30 mins regimen for 24 hrs by LC/MS/MS analysis; assay type: ADME, organism-based; settings: human, in vivo; procedure, shortened: as §1
[9] = Tmax in patient with bacterial infection at 1 gm[…], iv administered at 30 mins regimen for 24 hrs by LC/MS/MS analysis; assay type: ADME, organism-based; settings: human, in vivo; procedure, shortened: as §1
[10] = Volume of distribution at steady state in patient with bacterial infection at 1 gm, iv administered at 30 mins regimen for 24 hrs by LC/MS/MS analysis; settings: human, in vivo, read-out: Vdss
[11] = Cmax in patient with bacterial infection at 1 gm[…], iv administered at 30 mins regimen for 24 hrs by LC/MS/MS analysis; assay type: ADME, organism-based; parameters: route intravenous; settings: human, in vivo; procedure, shortened: as §1
[12] = fT>MIC […] Klebsiella pneumoniae-infected kinetic model; assay type: functional

C[C@@H](O)[C@H]1C(=O)N2C(C(=O)O)=C(S[C@@H]3CN[C@H](C(=O)Nc4cccc(C(=O)O)c4)C3)[C@H](C)[C@H]12 [ERTAPENEM]
Ratio AUC (Homo sapiens): 0.99 | fT>MIC [1]: 30% | Tmax [2]: 2.7 h | fT>MIC [3]: 30% | Cmax [4]: 43 µg/mL | fT>MIC [5]: 30% | half-life [6]: 5.4 h | clearance [7]: 63.3 mL/min | half-life [8]: 3.9 h | Tmax [9]: 0.5 h | Vd [10]: 16.1 L | Cmax [11]: 115 µg/mL | fT>MIC [12]: 30%
